Only a selection was taken, and hits are over-represented in it overall.
G6PDH CS – L. mesenteroides G6PDH inhibitors, counter-screen for G6PDH-coupled screening assays, biochemical, Leuconostoc mesenteroides enzyme | glucose-6-phosphate dehydrogenase [Leuconostoc mesenteroides] | Purified L. mesenteroides G6PDH, diaphorase/resazurin coupled fluorescence, 45 min | inhibition, % at 5 µM | 200,000 tested, 0.12% active | AID 1020, 2008
Redox H2O2 prof – compounds producing H2O2 with reducing agent – biochemical, NIH compound library profiling, artefact control for MLSCN library redox annotation, primary screen; DTT-dependent redox cycling H2O2, phenol red/HRP absorbance; 100% = 100 µM peroxide control, 0% = buffer; activation, % at 10 µM; 200,000 tested, 0.03% active;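 active = activation of at least 50% relative to the plate's high and low controls in the primary single-dose screen; inactive = activation below 50%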;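 note: compound incubated with DTT at 0.8 mM final as the reducing agent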
Diaph act CS – compounds boosting diaphorase resazurin reduction – biochemical, uHTS, resorufin fluorescence, counter-screen for diaphorase-coupled primary assays, primary screen; Diaphorase/resazurin coupled assay, 16 min; active compounds read high; 1 = vehicle wells, 0 = NADH-free wells; activation factor at 20 µM; 190,000 tested, 0.005% active; AID 1229, 2008;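 active = diaphorase activity raised at least twofold by the compound at 20 µM; inactive = activation factor below 2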
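Assay system: Purified diaphorase enzyme from Clostridium kluyveri | Amount: Enzyme 0.07 U/mL final | Dosing: Compound 20 µM once, DMSO 1% | Timing: 16 min reaction at room temperature | Detection: Fluorescence, excitation 544 nm and emission 590 nm | Evaluation: Higher resorufin formation from activation or reduction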
L major viab – Leishmania major promastigote growth inhibition, primary screen | Leishmania major promastigotes, resazurin fluorescence viability | inhibition, % at 10 µM | 200,000 tested, 9% active | AID 1063, 2008;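 note: promastigotes grown with compound for 44 hours at 28 °C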
PfGluPho inh – PfG6PD enzyme inhibitors, primary screen, biochemical, fluorescence intensity, uHTS | glucose-6-phosphate dehydrogenase-6-phosphogluconolactonase (Plasmodium falciparum 3D7) | PfGluPho enzyme, NADPH resazurin-diaphorase fluorescence | inhibition, % at 20 µM | 350,000 tested, 0.78% active;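 active = inhibition reaching at least a set limit at 20 µM in the primary screen, cut at about 59% in these data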;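 note: 0% = DMSO wells with substrate and 100% = DMSO wells lacking glucose-6-phosphate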
Diaphorase inh – diaphorase inhibitors and chemical oxidizers, primary screen, counter-screen for diaphorase-coupled primary assays, biochemical, uHTS, resorufin fluorescence; diaphorase resazurin-to-resorufin fluorescence, NADH, 16 min; bacterial (C. kluyveri) enzyme, not human; inhibition, % at 20 µM; 190,000 tested, 0.69% active;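 active = primary screen inhibition at 20 µM above a set limit, cut at about 50% in these data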;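 note: plate controls were DMSO with full reaction for no effect and wells lacking NADH for full effect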
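Assay system – diaphorase enzyme from Clostridium kluyveri · Amount – diaphorase 0.14 U/mL (working solution) · Times – reaction incubation of 16 min at room temperature · Controls – No-NADH positive control and DMSO neutral control · Signal – resorufin fluorescence 544/590 nm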
* = called active by the depositor; . = not tested or not shown. Cut-off read from the data, not from the text of the source, unless noted: active = inhibition above about 50%; inactive = the rest.

SMILES	G6PDH CS	Redox H2O2 prof	Diaph act CS	L major viab	PfGluPho inh	Diaphorase inh
CCC(C)[C@@H](C(=O)Nc1ccc2c(c1)OCO2)N1Cc2ccccc2C1=O (stereo not given in full)	5	-1	0.9	61*	17	11
COC(=O)c1ccc(-c2noc(CN(Cc3ccncc3)CC3CCCO3)n2)cc1 (stereo not given)	13	0	.	71*	-1	.
COc1ccc(C2c3ccc4ccccc4c3Oc3ncn(CCN4CCOCC4)c(=N)c32)cc1 (stereo not given)	-4	10	1	100*	10	1
Cc1ccc2c(c1)S/C(=C\c1cccc[n+]1C)N2CCO	.	.	.	.	0	.
Cc1cccc(N2CCN(C(=O)c3c(-c4ccccc4)noc3C)CC2)c1C	.	.	.	.	8	.
CC(C)c1cc(=O)[nH]c(N2CCN(Cc3ccc4c(c3)OCO4)CC2)n1	.	.	.	.	-7	.
COCCNC(=S)Nc1ccc2nc(N3CCOCC3)cc(C)c2c1	.	.	.	.	-11	.
O=[N+]([O-])c1ccc2nc(-[n+]3c(-c4ccccc4)cc(-c4ccccc4)cc3-c3ccccc3)[nH]c2c1	-3	0	0.8	89*	4	23
O=C(N/N=C/c1ccc([N+](=O)[O-])o1)c1sc2ccccc2c1Cl	.	.	.	.	7	.
O=C(CCNS(=O)(=O)c1ccccc1)OCc1ccc([N+](=O)[O-])cc1	.	.	.	.	0	.
COCCCNCCCCOc1ccc(C)cc1[N+](=O)[O-]	-2	0	1	99*	-3	0
Cc1ccc(C(=O)OCC(=O)N2C(C)CCCC2C)cc1S(=O)(=O)N1CCOCC1 (stereo not given)	.	.	.	.	-17	.
C=CC[n+]1c(/C=C2\C=Cc3cc(C)ccc3N2CC)ccc2ccccc21	-5	0	0.9	100*	-16	10
CCOc1ccccc1CNC(=O)c1ccc(Sc2ccc(Cl)cc2)c(NC(C)=O)c1	1	0	0.7	85*	-3	27
CN1CCN(c2ccccc2NC(=O)COc2ccc(Br)cc2)CC1	-5	0	0.9	74*	16	8
CCn1c(CNc2ccc(C(=O)O)cc2)nc2ccccc21	28	0	0.9	-1	-21	13
Fc1ccc(Cn2cnc3ccccc32)cc1	1	0	1	16	2	0
CCOC(=O)N1CCN(Cc2cn[nH]c2-c2cc3ccccc3o2)CC1	17	-1	0.9	-5	-6	9
CC(=O)c1cc(C#N)c(N2CCCC2)nc1C	5	0	1	100*	-4	-4
COC(=O)CCC(=O)OC1(C)C(=O)C2=CN(Cc3ccc(OC)cc3)C(c3ccc(OC)cc3)=CC2=C(Br)C1=O (stereo not given)	.	.	.	.	54	.
C(=N\Nc1nc2ccccc2[nH]1)/c1c[nH]c2ccccc12	-11	0	0.9	99*	46	14
O=C(CN1CCCCCC1)NC(c1ccccc1)c1ccccc1	.	.	.	.	6	.
Cc1ccc(S(=O)(=O)N(CC(=O)N2CCC(C)CC2)Cc2ccccc2F)cc1	-1	1	0.8	82*	39	17
Cc1cc(C(=O)Nc2ccc3[nH]ccc3c2)no1	.	.	.	.	-8	.
CCc1ccc(-c2cc3c(=O)n(CC(=O)N4CCCCCC4)nc(C)n3n2)cc1	.	.	.	.	1	.
CC(C)C1C(=O)N(Cc2cn(CCC3OCCO3)nn2)CCS(=O)(=O)N1Cc1ccc(-c2ccc(F)cc2)cc1 (stereo not given)	.	.	.	.	6	.
Cc1cc(C(=O)COC(=O)CC2Sc3ccccc3NC2=O)c(C)n1-c1ccc2c(c1)OCO2 (stereo not given)	-4	0	0.7	55*	42	28
CC1CCN(CCCCOc2ccccc2Br)CC1	4	0	1	100*	3	1

Screening results as filed in PubChem.
